Data taken from ChEMBL document CHEMBL3091313, “Amino acids derived benzoxazepines: design, synthesis and antitumor activity” (Bioorg Med Chem Lett, 2013).
pIC50: −log10 of the molar value. Calls of active or inactive are those of the source. The calls are words filed in the database; no cut-off is given here.

Experiments:
HEK293 = experiment: Cytotoxicity against HEK293 cells after 24 hrs by MTT assay; assay type: cell-based; conditions: Homo sapiens, HEK293, 72 h; in the assay text read “after 72 hrs” for “after 24 hrs”
MCF7 [1] = experiment: Induction of apoptosis in human MCF7 cells assessed as caspase-3 cleavage at 5 uM after 3 hrs by immunoblotting method; assay type: functional, cell-based
MCF7 [2] = experiment: Antiproliferative activity against human MCF7 cells after 24 hrs by MTT assay; assay type: functional, cell-based; conditions: MCF7, 24 h
Summary of the method: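 MCF-7 (ER+ve) and MDA-MB-231 (ER-ve) breast cancer cells were exposed to compound or vehicle. Viability was read by MTT and expressed as % cell death versus vehicle, with 4-hydroxytamoxifen as positive control. IC50 came from three independent experiments, each in triplicate.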

MDA-MB-231 [3] = experiment: Cell cycle arrest in human MDA-MB-231 cells assessed as accumulation at S phase at 3 uM after 24 hrs using propidium iodide staining by flow cytometry (reference value: 28.59 %); assay type: functional
MDA-MB-231 [4] = experiment: Cell cycle arrest in human MDA-MB-231 cells assessed as accumulation at G2 phase at 1 uM after 24 hrs using propidium iodide staining by flow cytometry (reference value: 18.75 %); assay type: functional
MCF7 [5] = experiment: Cell cycle arrest in human MCF7 cells assessed as accumulation at S phase at 5 uM after 24 hrs using propidium iodide staining by flow cytometry (reference value: 24.81 %); assay type: functional
MDA-MB-231 [6] = experiment: Cell cycle arrest in human MDA-MB-231 cells assessed as accumulation at G2 phase at 3 uM after 24 hrs using propidium iodide staining by flow cytometry (reference value: 18.75 %); assay type: functional
MCF7 [7] = experiment: Cytotoxicity against human MCF7 cells assessed as reduction in membrane integrity at IC50 by LDH release assay; assay type: functional, cell-based
Summary of the method: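 Membrane integrity was assessed in MCF-7 cells exposed to a range of compound concentrations, by measuring LDH released into the culture medium.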

MCF7 [8] = experiment: Cell cycle arrest in human MCF7 cells assessed as accumulation at G2 phase at 5 uM after 24 hrs using propidium iodide staining by flow cytometry (reference value: 7.46 %); assay type: functional
MCF7 [9] = experiment: Induction of apoptosis in human MCF7 cells assessed as reduction in cell viability at 5 uM after 24 hrs by MTT assay in presence of zIEDT-FMK; assay type: functional, cell-based
MDA-MB-231 [10] = experiment: Cell cycle arrest in human MDA-MB-231 cells assessed as apoptosis at 3 uM after 24 hrs using propidium iodide staining by flow cytometry (reference value: 0.10 %); assay type: functional
MCF7 [11] = experiment: Induction of apoptosis in human MCF7 cells assessed as PARP cleavage after 6 to 24 hrs by densitometry; assay type: functional, cell-based
Summary of the method: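 Lysates from treated MCF-7 cells were immunoblotted for PARP, and cleaved PARP was quantified by densitometry. Data are mean ± SEM of three independent experiments.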

MCF7 [12] = experiment: Cell cycle arrest in human MCF7 cells assessed as accumulation at G2 phase at 3 uM after 24 hrs using propidium iodide staining by flow cytometry (reference value: 7.46 %); assay type: functional
MCF7 [13] = experiment: Cell cycle arrest in human MCF7 cells assessed as decrease in E2F mRNA level at 1 to 5 uM after 12 hrs by QRT-PCR method; assay type: functional, cell-based
MDA-MB-231 [14] = experiment: Cell cycle arrest in human MDA-MB-231 cells assessed as accumulation at G1 phase at 5 uM after 24 hrs using propidium iodide staining by flow cytometry (reference value: 52.67 %); assay type: functional
MCF7 [15] = experiment: Cell cycle arrest in human MCF7 cells assessed as increase in p21 protein level at 5 uM after 12 to 24 hrs by immunoblotting method; assay type: functional, cell-based
[16] = Cytotoxicity against rat primary calvarial osteoblasts after 24 hrs by MTT assay; assay type: cell-based; conditions: calvarial osteoblast
Summary of the method: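 Vero, HEK-293 and primary rat calvarial osteoblasts were given vehicle or a range of concentrations for 24 h. Cell death was expressed as % relative to vehicle.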

[17] = Safety index, ratio of IC50 for HEK293 cells to IC50 for human MCF7 cells; assay type: toxicity, cell-based; conditions: HEK293 cells versus MCF7 cells, read-out: Ratio IC50
Summary of the method: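 Cell death was assessed by MTT assay after 72 h exposure. The ratio was calculated as the HEK-293 IC50 divided by the MCF-7 EC50.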

MDA-MB-231 [18] = experiment: Cell cycle arrest in human MDA-MB-231 cells assessed as apoptosis at 5 uM after 24 hrs using propidium iodide staining by flow cytometry (reference value: 0.10 %); assay type: functional
MCF7 [19] = experiment: Induction of apoptosis in human MCF7 cells assessed as reduction in cell viability at 5 uM after 24 hrs by MTT assay in presence of LEHD-FMK; assay type: functional, cell-based
MDA-MB-231 [20] = experiment: Cell cycle arrest in human MDA-MB-231 cells assessed as accumulation at S phase at 5 uM after 24 hrs using propidium iodide staining by flow cytometry (reference value: 28.59 %); assay type: functional
MCF7 [21] = experiment: Induction of apoptosis in human MCF7 cells assessed as early apoptotic cells at 3 uM after 24 hrs using annexin V/PI staining by flow cytometry (reference value: 3.19 %); assay type: functional
MCF7 [22] = experiment: Cell cycle arrest in human MCF7 cells assessed as apoptosis at 1 uM after 24 hrs using propidium iodide staining by flow cytometry (reference value: 0.06 %); assay type: functional
MCF7 [23] = experiment: Cell cycle arrest in human MCF7 cells assessed as accumulation at G1 phase at 1 uM after 24 hrs using propidium iodide staining by flow cytometry (reference value: 67.73 %); assay type: functional
MDA-MB-231 [24] = experiment: Cell cycle arrest in human MDA-MB-231 cells assessed as accumulation at G1 phase at 3 uM after 24 hrs using propidium iodide staining by flow cytometry (reference value: 52.67 %); assay type: functional

pIC50 (MCF7 [2]): 5.17
Compound: Cc1ccc(S(=O)(=O)N2Cc3ccccc3OC[C@@H]2Cc2ccc(OCCN3CCCCCC3)cc2)cc1.Cl
pIC50 (HEK293): 4.52
Activity (MCF7 [1]): Active
Activity (MDA-MB-231 [3]): 18.64%
Activity (MDA-MB-231 [4]): 7.46%
Activity (MCF7 [5]): 7.34%
Activity (MDA-MB-231 [6]): 8.08%
Activity (MCF7 [7]): inactive
Activity (MCF7 [8]): 6.44%
Activity (MCF7 [9]): Active
Activity (MDA-MB-231 [10]): 3.61%
Activity (MCF7 [11]): Dose-dependent effect
Activity (MCF7 [12]): 6.86%
Activity (MCF7 [13]): Active
Activity (MDA-MB-231 [14]): 75.82%
Activity (MCF7 [15]): Active
Activity [16]: Non-toxic
selectivity ratio [17]: 16.4
Activity (MDA-MB-231 [18]): 1.47%
Activity (MCF7 [19]): inactive
Activity (MDA-MB-231 [20]): 17.71%
Activity (MCF7 [21]): 20.74%
Activity (MCF7 [22]): 2.59%
Activity (MCF7 [23]): 74.1%
Activity (MDA-MB-231 [24]): 73.31%
